Compound activity: PubChem, several laboratories
An excerpt weighted towards active compounds, which were near 2.6% of everything screened.
TAAR1 antag: antagonists of human TAAR1; Q96RJ0; CHO RD-HGA16 TAAR1, Fluo-8 calcium fluorescence, antagonist; inhibition, % at 3 µM; actives 1.5% (n = 360,000); AID 624466;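 active means inhibition above a per-plate cutoff, the mean inhibition of test compounds on that plate plus 3 SD, cut at about 49% in these data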;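 further: 0% = DMSO plus EC80 beta-PEA response and 100% = DMSO alone without agonist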
Target sequence (Q96RJ0 whole entry, looked up): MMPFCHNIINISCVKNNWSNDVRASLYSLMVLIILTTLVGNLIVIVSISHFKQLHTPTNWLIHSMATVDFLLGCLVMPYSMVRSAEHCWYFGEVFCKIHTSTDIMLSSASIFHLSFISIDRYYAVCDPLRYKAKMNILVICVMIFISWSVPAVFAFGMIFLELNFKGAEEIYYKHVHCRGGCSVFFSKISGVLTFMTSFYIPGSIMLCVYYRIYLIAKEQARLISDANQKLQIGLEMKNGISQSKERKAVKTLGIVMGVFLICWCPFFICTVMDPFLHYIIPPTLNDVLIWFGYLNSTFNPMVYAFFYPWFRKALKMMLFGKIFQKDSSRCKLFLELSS
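Material: RD-HGA16 CHO cells with stable hTAAR1 and Gα16; Dosing: single nominal final test compound concentration of 3 µM; Schedule: seeding 17-24 h prior, 75-min 37 °C, 30-min RT dye loading; Detection: kinetic Fluo-8 calcium fluorescence measurement; Measure: % inhibition from peak post-agonist over basal fluorescence ratio; Benchmarks: vehicle and agonist controls.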
VLA-4 inh: inhibition in a human VLA-4 binding assay. P13612. VLA-4 expressing cells, ligand binding flow cytometry. inhibition, % (about 7 µM as worked out from the volumes in the protocol). actives 0.2% (n = 330,000). AID 2557; in the data active means inhibition above about 50%
TAAR1 ag: agonists of human TAAR1; actives 0.99% (n = 360,000); activation, % at 3 µM; AID 624467; CHO RD-HGA16 TAAR1, Fluo-8 calcium fluorescence; vehicle wells 0%, saturating PEA agonist 100%;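 active means activation above the mean activation of all test compounds in the run plus 3 SD, cut at about 38% in these data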
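Assay system – CHO-derived RD-HGA16 cells with stable Gα16 and human TAAR1 · Compound dosing – one-point dosing at 3 µM (nominal) · Incubation – 17-24 h seeding, 75 min 37 °C dye, 30 min RT · Measured by – kinetic Fluo-8 calcium fluorescence · Control set – DMSO vehicle as 0%, PEA at EC100 as 100% · Repeats – single well for each compound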
Rce1 inh: blocks yeast Ras-converting enzyme; Q03530; yeast membranes, quenched prenylated peptide cleavage fluorescence; calls only; actives 0.27% (n = 290,000);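 active means fall in fluorescence gain of 50% or more versus controls, with final raw signal at or below 3038400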;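 further: plate controls were neutral control wells for no effect and wells lacking membranes for full effect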
Target sequence (Q03530 whole entry, looked up): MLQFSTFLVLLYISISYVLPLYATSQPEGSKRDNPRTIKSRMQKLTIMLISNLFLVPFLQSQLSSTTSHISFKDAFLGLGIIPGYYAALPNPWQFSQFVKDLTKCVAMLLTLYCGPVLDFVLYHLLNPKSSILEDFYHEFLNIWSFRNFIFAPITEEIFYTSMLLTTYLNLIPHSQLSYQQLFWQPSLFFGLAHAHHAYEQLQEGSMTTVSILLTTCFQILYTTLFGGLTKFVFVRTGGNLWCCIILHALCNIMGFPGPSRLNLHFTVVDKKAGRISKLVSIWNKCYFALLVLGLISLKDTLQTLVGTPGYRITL
Platelet DG rel: modulates dense granule release in human platelets; human platelet-rich plasma, SFLLRN dense granule ATP release, luminescence; inhibition, %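 (compounds screened at 7.5 µM in platelet-rich plasma)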; actives 0.22% (n = 300,000);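 active means mean replicate score, as percent of positive control, at or above 50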
nonsel antag count: nonselective antagonism, TAAR1 counter-screen | shares compounds with TAAR1 antag | counterscreen cell line, calcium fluorescence, antagonist mode | inhibition, % at 3 µM | actives 77% (n = 2,400) | AID 651780; in the data active means inhibition above about 22%;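 further: CHO-Ga16 host cells stimulated with ATP at an EC80 level; 0% = agonist EC80 plus vehicle and 100% = vehicle without agonist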
TAAR1 ant conf: human TAAR1 antagonism, confirmed; shares compounds with TAAR1 antag; TAAR1-expressing cells, fluorescence antagonist read-out; inhibition, % at 3 µM; actives 40% (n = 2,400); in the data active means inhibition above about 49%;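 further: CHO-Ga16 host cells challenged with agonist PEA near its EC80; 0% = agonist at EC80 plus vehicle and 100% = vehicle with no agonist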
Ga16 ag counter: nonselective Ga16 agonism, counter-screen; activation, % at 3 µM; actives 18% (n = 2,400); Ga16-expressing cells, calcium fluorescence, agonist counterscreen; shares compounds with TAAR1 antag; in the data active means activation above about 12%;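 further: 0% = vehicle wells and 100% = saturating stimulus response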
TAAR1 ag count: TAAR1 agonism, antagonist counter-screen; shares compounds with TAAR1 antag; hTAAR1 cell line, fluorescence activation, agonist mode; activation, % at 3 µM; actives 2% (n = 2,400); AID 651955; in the data active means activation above about 37%;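 further: CHO cells stably expressing TAAR1 with calcium dye readout; 0% = DMSO vehicle and 100% = full agonist response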
* marks the source's active call; other numbers are inactive results; i = inactive; nt = no result given; + = active, no number.

SMILES	TAAR1 antag	VLA-4 inh	TAAR1 ag	Rce1 inh	Platelet DG rel	nonsel antag count	TAAR1 ant conf	Ga16 ag counter	TAAR1 ag count
COc1cc(C(=O)N/N=C/c2ccc(OC(=O)c3cccc(C)c3)c(OC)c2)ccc1O	66*	-8	20	i	3	38*	49*	9	14
c1ccc(COc2cccc(-c3cc4nc(NCCc5ccncc5)ccn4n3)c2)cc1	71*	nt	12	nt	nt	38*	51*	9	17
O=C1OC[C@H]2CCCN2C(=O)[C@@H](CC(=O)N(CCO)Cc2ccccc2)C/C=C\C[C@@H]1Cc1ccc(F)cc1	57*	10	21	nt	nt	25*	34	8	6
CCCCN1C(=O)c2ccc(C(=O)Nc3ccc(C)c(S(=O)(=O)N(C)C)c3)cc2C1=O	68*	19	12	i	-8	50*	54*	13*	9
C=CCn1c(SCCN)nnc1-c1cccc(S(=O)(=O)N2CCOCC2)c1	7	nt	0	nt	nt	nt	nt	nt	nt
O=C(Nc1cccc(/C=C/c2nc3ccccc3c(=O)[nH]2)c1)c1ccccc1Cl	68*	-1	10	i	-1	30*	48	12*	5
O=C1NC(=S)N/C1=C\c1ccccc1OCc1ccc(C(=O)O)cc1	-26	6	2	i	-3	nt	nt	nt	nt
COc1ccccc1OCCCOc1ccc(/C=C2\SC(=O)NC2=O)cc1OC	82*	-2	11	i	3	34*	53*	9	5
COc1ccc(CN2CCN(C(c3ccc(F)cc3)c3ccc(F)cc3)CC2)c(OC)c1OC	56*	35	2	+	-1	19	29	5	11
CC(=O)Nc1cnc(-c2cc(C)c(O)c(C)c2)cn1	-7	nt	1	nt	nt	nt	nt	nt	nt
COc1ccc(/C=C2\SC(=O)N(CCC(=O)Nc3ccccc3)C2=O)cc1OC	4	7	0	i	-85	nt	nt	nt	nt
CCc1ccc(C(=O)NNC(=O)c2cc(S(=O)(=O)N(C)C)ccc2N2CCCC2)cc1	-27	17	7	i	20	nt	nt	nt	nt
COc1ccc(-c2cc(C(=O)N3CCCCCC3)c3ccccc3n2)cc1OC	24	nt	10	nt	nt	nt	nt	nt	nt
COc1ccc(N(C)S(=O)(=O)c2cccc(C(=O)Nc3cccc(C(=O)NC4CC4)c3)c2)cc1	61*	0	9	nt	nt	21	40	11	8
COC(=O)c1ccc(N2CCOCC2)c(NC(=O)Nc2cccc(OC)c2)c1	6	11	2	i	-7	nt	nt	nt	nt
COc1cc(C(=O)OCCc2cc3ccccc3c(=O)o2)cc(OC)c1OC	65*	-1	9	nt	nt	27*	39	8	5
O=C(Nc1nccs1)c1cn(-c2ccccc2)nc1-c1ccccc1	72*	2	7	i	-33	12	38	3	2
CSCC[C@@H](C(=O)NCCCCCCCCCCC(=O)N1CCN(C(=O)OC(C)(C)C)CC1)n1cc(CCO)nn1	50*	9	20	nt	nt	28*	42	9	10
CCCNC(=O)C1(C)CCCN(C(=O)c2ccc3ccccc3c2)C1 (stereo not drawn)	17	nt	-1	nt	nt	nt	nt	nt	nt
COc1ccc(C(=O)Nc2ccc(N3CCN(C(=O)c4ccccc4C)CC3)cc2)cc1	65*	3	10	i	28	24*	37	14*	12
CC(=O)Nc1cccc(-c2csc(C(C)(NC(C)=O)c3ccccc3)n2)c1 (stereo not drawn)	-5	nt	2	nt	nt	nt	nt	nt	nt
NC(=O)c1ccsc1NC(=O)CN1CCN(S(=O)(=O)c2ccccc2C(F)(F)F)CC1	89*	nt	20	nt	nt	30*	65*	20*	34
Cc1cccc2sc(NNC(=O)c3cc(-c4cccs4)nc4ccccc34)nc12	68*	-18	16	i	4	51*	54*	15*	11
CCCCC[C@@H](C)N1C[C@@H](COCc2ccccc2)Oc2cc(N3CC[C@@H](N(C)C)C3)ccc2S1(=O)=O	-12	nt	21	nt	nt	nt	nt	nt	nt
CC(C)(CCC(=S)N1CCOCC1)C1CCCCC1	-37	1	2	nt	1	nt	nt	nt	nt
SMILES	TAAR1 antag	VLA-4 inh	TAAR1 ag	Rce1 inh	Platelet DG rel	nonsel antag count	TAAR1 ant conf	Ga16 ag counter	TAAR1 ag count
CCOC(=O)[C@]12CCC=C1N(Cc1ccc(Cl)cc1Cl)C(=O)[C@H](CC(=O)N1CCC(c3ccccc3)CC1)C2	-29	nt	0	nt	nt	nt	nt	nt	nt
Cc1ccc(S(=O)(=O)N2CCOCC2)cc1NC(=O)COc1ccc(C(=O)c2ccccc2)cc1	82*	2	23	nt	nt	37*	59*	14*	13
Cc1ccc(C)c(N2CCN(C(=O)CCc3nc(-c4ccccc4Cl)no3)CC2)c1	59*	nt	3	nt	nt	26*	35	5	4
CCOCCCNC(=S)N1CCN(CC)CC1	7	13	2	i	-16	nt	nt	nt	nt
CC(C)(C)c1ccc(-n2nc(C(N)=O)c(O)cc2=O)cc1	5	14	6	i	10	nt	nt	nt	nt
CN1C(=O)N(C)N(Cc2ccccc2)C(=O)N1Cc1ccccc1	-26	nt	3	nt	nt	nt	nt	nt	nt
COC(=O)CNC(c1ccccc1)c1cc(C)ccc1NC(=O)c1cccc(Cl)c1 (stereo not drawn)	67*	4	0	i	13	23*	47	3	9
CCC(C)n1c(NC(=O)c2ccccc2)c(C#N)c2nc3ccccc3nc21 (stereo not drawn)	54*	-193	14	i	-4	28*	21	5	0
CC1CCN(CC(=O)N2c3ccccc3CC2C)CC1 (stereo not drawn)	-4	-14	0	i	9	nt	nt	nt	nt
O=C(NCc1cccc(Cl)c1)C1Cc2c(-c3ccccc3)ccnc2O1 (stereo not drawn)	-37	nt	-1	nt	nt	nt	nt	nt	nt
CC(=O)c1ccc(NC(=O)c2ccc(COc3ccccc3[N+](=O)[O-])o2)cc1	nt	-6	nt	i	8	14	nt	4	nt
Cc1ccc(S(=O)(=O)NC(=O)Cn2nnc(-c3ccccc3)c2COc2ccc3ccccc3c2)cc1	-6	nt	4	nt	nt	nt	nt	nt	nt
